Reference: ChEMBL document CHEMBL4368942, “Dual inhibitors of RAF-MEK-ERK and PI3K-PDK1-AKT pathways: Design, synthesis and preliminary anticancer activity studies of 3-substituted-5-(phenylamino) indolone derivatives” (Bioorg Med Chem, 2019)
Calls of active or inactive are those of the source. The rule behind the calls is not given here.

Columns and labels:
[1] = test system: A549; test: Antiproliferative activity against human A549 cells after 48 hrs by MTT assay; format: functional, cell-based; conditions: A549, 48 h
In short: (§1)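 Cells grown in DMEM with 10% FBS and penicillin/streptomycin at 37°C, 5% CO2. 2 × 10^5 cells seeded per well in 200 µL medium. Compounds added 30 min after seeding, then 48 h incubation at 37°C. MTT (5 mg/ml stock) added for the last 4 h. Formazan dissolved in DMSO.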

[2] = test system: NCI-H460; test: Antiproliferative activity against human NCI-H460 cells after 48 hrs by MTT assay; format: functional, cell-based; conditions: NCI-H460, 48 h; in short: as §1
[3] = test system: A549; test: Induction of apoptosis in human A549 cells assessed as viable cells at 2.5 uM after 12 hrs by Annexin V-FITC/propidium iodide staining-based flow cytometric analysis (reference value: 90.6%); format: functional; conditions: A549, 12 h, read-out: Activity
In short: (§2)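 After 12 h treatment with DMSO as control, A549 cells were harvested by trypsin, washed twice in PBS and resuspended at 1 × 10^6 cells/mL in binding buffer. Annexin V-FITC and PI staining for 30 min at room temperature in the dark. Flow cytometry with 488 nm excitation, FITC read at 530 nm and PI at 670 nm. Quadrant percentages are means of three independent experiments.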

[4] = test system: A549; test: Induction of apoptosis in human A549 cells assessed as early apoptotic cells at 2.5 uM after 12 hrs by Annexin V-FITC/propidium iodide staining-based flow cytometric analysis (reference value: 7.19%); format: functional; in short: as §2
[5] = test system: A549; test: Induction of apoptosis in human A549 cells assessed as late apoptotic cells at 2.5 uM after 12 hrs by Annexin V-FITC/propidium iodide staining-based flow cytometric analysis (reference value: 0.76%); format: functional; in short: as §2
[6] = test system: A549; test: Induction of apoptosis in human A549 cells assessed as necrotic cells at 2.5 uM after 12 hrs by Annexin V-FITC/propidium iodide staining-based flow cytometric analysis (reference value: 1.42%); format: functional; in short: as §2
[7] = test system: A549; test: Induction of apoptosis in human A549 cells assessed as viable cells at 5 uM after 12 hrs by Annexin V-FITC/propidium iodide staining-based flow cytometric analysis (reference value: 90.6%); format: functional; conditions: A549, 12 h, read-out: Activity; in short: as §2
[8] = test system: A549; test: Induction of apoptosis in human A549 cells assessed as early apoptotic cells at 5 uM after 12 hrs by Annexin V-FITC/propidium iodide staining-based flow cytometric analysis (reference value: 7.19%); format: functional; in short: as §2
[9] = test system: A549; test: Induction of apoptosis in human A549 cells assessed as late apoptotic cells at 5 uM after 12 hrs by Annexin V-FITC/propidium iodide staining-based flow cytometric analysis (reference value: 0.76%); format: functional; in short: as §2
[10] = test system: A549; test: Induction of apoptosis in human A549 cells assessed as necrotic cells at 5 uM after 12 hrs by Annexin V-FITC/propidium iodide staining-based flow cytometric analysis (reference value: 1.42%); format: functional; in short: as §2
[11] = test system: A549; test: Inhibition of RAF/MEK/ERK in human A549 cells assessed as reduction in ERK phosphorylation after 8 hrs by Western blot analysis; format: cell-based
In short: (§3)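 Western blot with primary antibody in BSA overnight at 4°C. Washes in TBS/0.05% Tween-20, then secondary antibody for 1 h at room temperature. Chemiluminescent detection. p-ERK or p-AKT band density normalized to β-actin loading control versus control. Average of three independent experiments.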

[12] = test system: A549; test: Inhibition of PI3K/PDK1/AKT in human A549 cells assessed as reduction in AKT phosphorylation after 8 hrs by Western blot analysis; format: cell-based; in short: as §3
[13] = test system: A549; test: Inhibition of RAF/MEK/ERK in human A549 cells assessed as reduction in ERK phosphorylation at 2.5 uM after 8 hrs by Western blot analysis; format: cell-based; in short: as §3
[14] = test system: A549; test: Inhibition of PI3K/PDK1/AKT in human A549 cells assessed as reduction in AKT phosphorylation at 2.5 uM after 8 hrs by Western blot analysis; format: cell-based; in short: as §3
[15] = test system: A549; test: Inhibition of RAF/MEK/ERK in human A549 cells assessed as reduction in ERK phosphorylation at 1 uM after 8 hrs by Western blot analysis relative to control; format: cell-based; in short: as §3
[16] = test system: A549; test: Inhibition of PI3K/PDK1/AKT in human A549 cells assessed as reduction in AKT phosphorylation at 1 uM after 8 hrs by Western blot analysis; format: cell-based; in short: as §3
[17] = test system: A549; test: Inhibition of PI3K/PDK1/AKT in human A549 cells assessed as remaining AKT phosphorylation level at 1 uM after 8 hrs by Western blot analysis

Row | Structure (SMILES) | IC50 [1] [µM] | IC50 [2] [µM] | other results
1 | CCCCCC1(O)C(=O)Nc2ccc(Nc3ccc(Cl)cc3)cc21 (configuration not stated) | 1.9 | 40.8 | viability at 2.5 µM [3]: 83.2%; Activity [4]: 11.9%; Activity [5]: 2.57%; Activity [6]: 2.31%; viability at 5 µM [7]: 72.3%; Activity [8]: 20.3%; Activity [9]: 5.65%; Activity [10]: 1.82%
2 | Cc1ccc(Nc2ccc3c(c2)C(CCC(C)C)C(=O)N3)cc1 (configuration not stated) | 6.6 | 55.3 | 
3 | O=C1Nc2ccc(Nc3ccc(C(F)(F)F)cc3)cc2C1(O)Cc1ccc2c(c1)OCO2 (configuration not stated) | 1.8 | 18.2 | viability at 2.5 µM [3]: 82.7%; Activity [4]: 11.6%; Activity [5]: 3.39%; Activity [6]: 2.25%; viability at 5 µM [7]: 65.3%; Activity [8]: 25.5%; Activity [9]: 7.57%; Activity [10]: 1.7%; inhibition [11]: Dose-dependent effect; inhibition [12]: Dose-dependent effect; inhibition [13]: Active; inhibition [14]: Active
4 | O=C1Nc2ccc(Nc3ccc(C(F)(F)F)cc3)cc2C1(O)Cc1ccccc1 (configuration not stated) | 2 | 9.1 | 
5 | CCCCC1(O)C(=O)Nc2ccc(Nc3ccc(C)cc3)cc21 (configuration not stated) | 7.5 | 31.8 | 
6 | CCCCCC1(O)C(=O)Nc2ccc(Nc3ccc(F)cc3)cc21 (configuration not stated) | 5.9 | > 100 | 
7 | O=C1Nc2ccc(Nc3ccc(Cl)cc3)cc2/C1=C\c1ccccc1 | 15 | 13.5 | 
8 | O=C1Nc2ccc(Nc3ccc(Cl)cc3)cc2C1CC1CCCCC1 (configuration not stated) | 16.6 | > 100 | 
9 | CC(C)CCC1(O)C(=O)Nc2ccc(Nc3ccc(C(F)(F)F)cc3)cc21 (configuration not stated) | 4.2 | 17.2 | 
10 | CCCCCCC1(O)C(=O)Nc2ccc(Nc3ccc(C(F)(F)F)cc3)cc21 (configuration not stated) | 2.8 | 18.8 | 
11 | O=C1Nc2ccc(Nc3ccc(Cl)cc3)cc2/C1=C\c1ccc2c(c1)OCO2 | 3.1 | 24.6 | 
12 | Cc1ccc(Nc2ccc3c(c2)C(CC2CCCCC2)C(=O)N3)cc1 (configuration not stated) | > 30 | > 100 | 
13 | O=C1Nc2ccc(Nc3ccc(F)cc3)cc2C1(O)Cc1ccccc1 (configuration not stated) | 3 | 18.1 | 
14 | Cc1ccc(Nc2ccc3c(c2)C(O)(CCC(C)C)C(=O)N3)cc1 (configuration not stated) | 12.5 | 22.7 | 
15 | CCCCCCC1(O)C(=O)Nc2ccc(Nc3ccc(C)cc3)cc21 (configuration not stated) | 12.1 | > 100 | 
16 | O=C1Nc2ccc(Nc3ccc(Cl)cc3)cc2C1(O)Cc1ccccc1 (configuration not stated) | 3.1 | 20.2 | 
17 | CCCCCC1(O)C(=O)Nc2ccc(Nc3ccc(C)cc3)cc21 (configuration not stated) | 8.1 | > 100 | 
18 | CCCCCCC1(O)C(=O)Nc2ccc(Nc3ccc(Cl)cc3)cc21 (configuration not stated) | 5.4 | 30.3 | 
19 | O=C1Nc2ccc(Nc3ccc(Cl)cc3)cc2C1Cc1ccc2c(c1)OCO2 (configuration not stated) | 6 | 36.7 | 
20 | O=C1Nc2ccc(Nc3ccc(F)cc3)cc2/C1=C\c1ccc2c(c1)OCO2 | 26.3 | > 100 | 
21 | CCCCCCC1(O)C(=O)Nc2ccc(Nc3ccc(F)cc3)cc21 (configuration not stated) | 12 | 50.7 | 
22 | Cc1ccc(Nc2ccc3c(c2)/C(=C\c2ccc4c(c2)OCO4)C(=O)N3)cc1 | 16.7 | > 100 | 
23 | O=C1Nc2ccc(Nc3ccc(F)cc3)cc2C1Cc1ccc2c(c1)OCO2 (configuration not stated) | > 30 | > 100 | 

Row | Structure (SMILES) | IC50 [1] [µM] | IC50 [2] [µM] | other results
24 | CCCCCC1(O)C(=O)Nc2ccc(Nc3ccc(C(F)(F)F)cc3)cc21 (configuration not stated) | 2.2 | 16.3 | 
25 | CCCCCCC1(O)C(=O)Nc2ccc(Nc3ccc(OC)cc3)cc21 (configuration not stated) | 18.6 | > 100 | 
26 | CCCCCC1(O)C(=O)Nc2ccc(Nc3ccc(OC)cc3)cc21 (configuration not stated) | 8 | 16.2 | 
27 | O=C1Nc2ccc(Nc3ccccc3Cl)cc2C1(O)Cc1ccccc1 (configuration not stated) | 2.3 | 14.6 | 
28 | O=C1Nc2ccc(Nc3ccc(Cl)cc3)cc2C1(O)Cc1ccc2c(c1)OCO2 (configuration not stated) | 3 | 26.6 | 
29 | Cc1ccc(Nc2ccc3c(c2)/C(=C\C2CCCCC2)C(=O)N3)cc1 | 28.2 | 45.5 | 
30 | Cc1ccc(Nc2ccc3c(c2)C(O)(Cc2ccc4c(c2)OCO4)C(=O)N3)cc1 (configuration not stated) | 11.9 | 14.7 | 
31 | CCCCC1(O)C(=O)Nc2ccc(Nc3ccc(Cl)cc3)cc21 (configuration not stated) | 2.8 | 24.4 | 
32 | CC(C)CCC1(O)C(=O)Nc2ccc(Nc3ccc(F)cc3)cc21 (configuration not stated) | 5.7 | 16.8 | 
33 | O=C1Nc2ccc(Nc3ccc(Cl)cc3)cc2/C1=C\C1CCCCC1 | 2.4 | 13.2 | 
34 | O=C1Nc2ccc(Nc3ccc(F)cc3)cc2C1(O)Cc1ccc2c(c1)OCO2 (configuration not stated) | 24.9 | 80.4 | 
35 | Cc1ccc(Nc2ccc3c(c2)C(Cc2ccc4c(c2)OCO4)C(=O)N3)cc1 (configuration not stated) | 18.9 | 63.6 | 
36 | CCC/C=C1/C(=O)Nc2ccc(Nc3ccc(C)cc3)cc21 | 3.6 | 19 | 
37 | Cn1cnc2c(F)c(Nc3ccc(Br)cc3Cl)c(C(=O)NOCCO)cc21 [SELUMETINIB] | 5.2 |  | inhibition [15]: 65%; inhibition [16]: inactive
38 | CC(C)C/C=C1/C(=O)Nc2ccc(Nc3ccc(Cl)cc3)cc21 | 7.4 | 50.9 | 
39 | Cc1ccc(Nc2ccc3c(c2)C(O)(Cc2ccccc2)C(=O)N3)cc1 (configuration not stated) | 4.1 | 31.6 | 
40 | CC(C)CCC1(O)C(=O)Nc2ccc(Nc3ccc(Cl)cc3)cc21 (configuration not stated) | 2.7 | 25 | 
41 | CCCCC1(O)C(=O)Nc2ccc(Nc3ccc(F)cc3)cc21 (configuration not stated) | 6.5 | 32.5 | 
42 | CC(C)CCC1C(=O)Nc2ccc(Nc3ccc(Cl)cc3)cc21 (configuration not stated) | 2 | 48.7 | 
43 | NC1(c2ccc(-c3nc4ccn5c(=O)[nH]nc5c4cc3-c3ccccc3)cc2)CCC1 [MK-2206] | 8.1 |  | inhibition [15]: Active; remaining p-AKT level [17]: 33%
44 | CCCCC1(O)C(=O)Nc2ccc(Nc3ccc(C(F)(F)F)cc3)cc21 (configuration not stated) | 2.3 | 12 | 
45 | COc1ccc(Nc2ccc3c(c2)C(O)(Cc2ccccc2)C(=O)N3)cc1 (configuration not stated) | > 30 | > 100 | 
